pIC50: −log10 of the molar value.
Legend:
[1] = molecular target: Epidermal growth factor receptor (Homo sapiens, UniProt P00533); test: Inhibition of EGFR (unknown origin) using poly(Glu,Tyr) as substrate after 30 mins by HTRF assay
How it was run: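 HTRF kinase assay with purified kinase protein on precoated poly(Glu,Tyr) 4:1 substrate (20 µg/mL). Buffer was 50 mM HEPES pH 7.0 with DTT, MgCl2, MnCl2 and 0.1% NaN3, plus ATP added from a 10 mM solution. Compounds were in 1% DMSO. Reaction ran 30 min at 25 °C and was stopped with Streptavidin-XL665 and TK antibody-cryptate. Read at 320/615 nm; % inhibition from max/min controls, IC50 from inhibition curves.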

NCI-H460 = test: cells; conditions: Homo sapiens, NCI-H460, 72 h
MDA-MB-231 = test: Cytotoxicity against human MDA-MB-231 cells after 72 hrs by MTT assay; format: functional, cell-based; conditions: MDA-MB-231, 72 h
How it was run: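 Cells were grown in MEM with 10% FBS. About 4×10^3 cells per well were seeded and incubated 24 h at 37 °C in 5% CO2. Compounds were then added at set final concentrations for 72 h. MTT (final 5 µg/mL) was added for 4 h at 37 °C, and formazan was dissolved in DMSO and read at 492 nm against a 630 nm reference. Each line was tested three times; IC50 is mean ± SD.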

cells = conditions: Homo sapiens, U-87 MG, 72 h
A549 = test: Cytotoxicity against human A549 cells after 72 hrs by MTT assay; format: functional, cell-based; conditions: A549, 72 h
HT-29 = test: cells; conditions: Homo sapiens, HT-29, 72 h
[2] = molecular target: Mast/stem cell growth factor receptor Kit (Homo sapiens, UniProt P10721); test: Inhibition of c-KIT (unknown origin) using poly(Glu,Tyr) as substrate after 30 mins by HTRF assay
Chain of Mast/stem cell growth factor receptor Kit (P10721 whole entry): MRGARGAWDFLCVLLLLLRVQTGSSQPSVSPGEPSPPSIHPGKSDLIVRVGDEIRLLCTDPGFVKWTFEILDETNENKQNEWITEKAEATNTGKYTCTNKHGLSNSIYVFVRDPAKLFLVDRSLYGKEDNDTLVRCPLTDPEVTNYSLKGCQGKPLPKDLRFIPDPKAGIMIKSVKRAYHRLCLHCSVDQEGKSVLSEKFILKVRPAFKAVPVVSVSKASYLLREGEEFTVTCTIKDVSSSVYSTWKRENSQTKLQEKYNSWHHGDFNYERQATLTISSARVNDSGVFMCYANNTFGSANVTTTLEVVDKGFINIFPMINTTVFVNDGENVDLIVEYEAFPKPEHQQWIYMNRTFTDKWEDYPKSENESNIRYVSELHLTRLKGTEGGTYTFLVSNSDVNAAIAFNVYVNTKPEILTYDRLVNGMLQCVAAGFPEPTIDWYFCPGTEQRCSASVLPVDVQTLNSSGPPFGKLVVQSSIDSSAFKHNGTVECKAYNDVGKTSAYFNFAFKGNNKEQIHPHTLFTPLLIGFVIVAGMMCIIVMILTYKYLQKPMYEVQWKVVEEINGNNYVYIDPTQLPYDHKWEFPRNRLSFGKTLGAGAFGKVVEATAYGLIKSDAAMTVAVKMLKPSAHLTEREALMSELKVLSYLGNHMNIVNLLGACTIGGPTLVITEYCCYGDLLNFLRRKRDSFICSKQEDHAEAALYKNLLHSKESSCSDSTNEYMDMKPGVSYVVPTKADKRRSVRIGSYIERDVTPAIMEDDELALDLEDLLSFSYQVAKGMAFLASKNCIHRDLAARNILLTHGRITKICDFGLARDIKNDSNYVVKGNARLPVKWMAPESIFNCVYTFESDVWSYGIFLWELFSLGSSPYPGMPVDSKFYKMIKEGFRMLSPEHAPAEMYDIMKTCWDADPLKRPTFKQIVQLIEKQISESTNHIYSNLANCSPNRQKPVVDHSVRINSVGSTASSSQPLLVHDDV
How it was run: (§1)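 HTRF kinase assay on plates precoated with poly(Glu,Tyr) 4:1 (20 µg/mL). ATP was added as a 10 mM solution in 50 mM HEPES pH 7.0 buffer with DTT, MgCl2, MnCl2 and 0.1% NaN3. Compounds were in 1% DMSO, and purified kinase started the reaction (30 min, 25 °C). Streptavidin-XL665/TK antibody cryptate stopped it, read at 320/615 nm. Inhibition was scaled to enzyme and no-enzyme controls; IC50 from curves.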

[3] = molecular target: T1, Receptor-type tyrosine-protein kinase FLT3 (Homo sapiens, UniProt P36888); test: Inhibition of FLT-3 (unknown origin) using poly(Glu,Tyr) as substrate after 30 mins by HTRF assay; how it was run: as §1
T1 sequence (P36888 whole entry): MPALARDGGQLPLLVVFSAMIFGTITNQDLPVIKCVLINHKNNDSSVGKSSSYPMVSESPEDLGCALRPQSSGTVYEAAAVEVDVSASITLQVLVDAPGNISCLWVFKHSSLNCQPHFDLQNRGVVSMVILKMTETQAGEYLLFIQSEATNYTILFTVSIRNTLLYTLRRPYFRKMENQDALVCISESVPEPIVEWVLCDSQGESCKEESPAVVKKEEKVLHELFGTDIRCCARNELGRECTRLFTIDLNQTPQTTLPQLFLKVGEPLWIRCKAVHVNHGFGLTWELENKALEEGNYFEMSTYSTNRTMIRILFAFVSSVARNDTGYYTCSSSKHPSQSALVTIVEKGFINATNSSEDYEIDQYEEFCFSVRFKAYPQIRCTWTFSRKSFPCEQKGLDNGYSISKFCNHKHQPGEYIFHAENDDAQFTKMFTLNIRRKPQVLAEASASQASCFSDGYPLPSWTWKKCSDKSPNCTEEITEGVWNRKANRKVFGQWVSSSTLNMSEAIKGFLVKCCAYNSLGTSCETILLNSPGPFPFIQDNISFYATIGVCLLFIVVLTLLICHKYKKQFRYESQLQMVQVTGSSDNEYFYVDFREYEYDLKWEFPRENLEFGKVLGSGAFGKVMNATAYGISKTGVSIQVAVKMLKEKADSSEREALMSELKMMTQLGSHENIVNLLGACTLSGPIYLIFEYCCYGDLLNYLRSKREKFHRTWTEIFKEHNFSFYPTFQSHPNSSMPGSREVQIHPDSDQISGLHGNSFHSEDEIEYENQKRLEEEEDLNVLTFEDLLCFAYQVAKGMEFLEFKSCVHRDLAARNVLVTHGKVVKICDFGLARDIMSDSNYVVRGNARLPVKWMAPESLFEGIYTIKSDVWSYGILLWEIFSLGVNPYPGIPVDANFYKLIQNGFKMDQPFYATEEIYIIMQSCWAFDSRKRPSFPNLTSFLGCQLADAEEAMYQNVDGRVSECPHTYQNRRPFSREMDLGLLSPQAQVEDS

[4] = molecular target: Macrophage-stimulating protein receptor (Homo sapiens, UniProt Q04912); test: Inhibition of RON (unknown origin) using poly(Glu,Tyr) as substrate after 30 mins by HTRF assay; how it was run: as §1
SMMC-7721 = test: cells; conditions: Homo sapiens, SMMC-7721, 72 h
[5] = molecular target: Platelet-derived growth factor receptor alpha (Homo sapiens, UniProt P16234); test: Inhibition of PDGFRalpha (unknown origin) using poly(Glu,Tyr) as substrate after 30 mins by HTRF assay; how it was run: as §1
Chain of Platelet-derived growth factor receptor alpha (P16234 whole entry): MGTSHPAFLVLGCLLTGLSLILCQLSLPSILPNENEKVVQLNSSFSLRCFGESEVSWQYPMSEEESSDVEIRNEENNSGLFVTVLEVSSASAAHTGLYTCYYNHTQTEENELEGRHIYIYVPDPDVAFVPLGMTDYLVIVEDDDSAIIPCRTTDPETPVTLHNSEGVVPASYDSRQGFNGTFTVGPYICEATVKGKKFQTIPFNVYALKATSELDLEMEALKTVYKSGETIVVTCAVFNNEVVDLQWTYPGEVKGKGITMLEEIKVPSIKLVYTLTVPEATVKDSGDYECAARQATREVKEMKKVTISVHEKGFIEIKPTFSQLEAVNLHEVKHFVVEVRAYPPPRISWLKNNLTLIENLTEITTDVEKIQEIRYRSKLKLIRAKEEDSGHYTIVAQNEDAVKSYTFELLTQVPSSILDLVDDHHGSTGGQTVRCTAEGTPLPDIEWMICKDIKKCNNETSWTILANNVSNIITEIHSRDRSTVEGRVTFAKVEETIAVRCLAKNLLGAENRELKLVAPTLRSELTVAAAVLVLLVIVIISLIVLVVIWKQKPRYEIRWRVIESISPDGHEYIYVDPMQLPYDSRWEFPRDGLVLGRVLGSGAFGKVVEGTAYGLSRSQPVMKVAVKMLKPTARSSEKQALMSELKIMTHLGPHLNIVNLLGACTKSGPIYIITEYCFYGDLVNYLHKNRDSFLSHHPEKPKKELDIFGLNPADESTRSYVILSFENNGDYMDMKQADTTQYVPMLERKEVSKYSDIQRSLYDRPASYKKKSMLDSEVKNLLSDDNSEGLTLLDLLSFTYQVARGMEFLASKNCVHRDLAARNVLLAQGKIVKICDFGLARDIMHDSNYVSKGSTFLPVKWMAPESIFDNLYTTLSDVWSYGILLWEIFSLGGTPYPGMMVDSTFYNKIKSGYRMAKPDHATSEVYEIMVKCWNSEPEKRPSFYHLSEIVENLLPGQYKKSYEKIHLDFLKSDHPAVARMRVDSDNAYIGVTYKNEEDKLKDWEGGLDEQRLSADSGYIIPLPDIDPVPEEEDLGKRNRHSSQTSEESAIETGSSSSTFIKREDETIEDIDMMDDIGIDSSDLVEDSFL

MKN-45 = test: cells; conditions: Homo sapiens, MKN-45, 72 h
[6] = molecular target: Vascular endothelial growth factor receptor 2 (Homo sapiens, UniProt P35968); test: Inhibition of KDR (unknown origin) using poly(Glu,Tyr) as substrate after 30 mins by HTRF assay; how it was run: as §1
Chain of Vascular endothelial growth factor receptor 2 (P35968 whole entry): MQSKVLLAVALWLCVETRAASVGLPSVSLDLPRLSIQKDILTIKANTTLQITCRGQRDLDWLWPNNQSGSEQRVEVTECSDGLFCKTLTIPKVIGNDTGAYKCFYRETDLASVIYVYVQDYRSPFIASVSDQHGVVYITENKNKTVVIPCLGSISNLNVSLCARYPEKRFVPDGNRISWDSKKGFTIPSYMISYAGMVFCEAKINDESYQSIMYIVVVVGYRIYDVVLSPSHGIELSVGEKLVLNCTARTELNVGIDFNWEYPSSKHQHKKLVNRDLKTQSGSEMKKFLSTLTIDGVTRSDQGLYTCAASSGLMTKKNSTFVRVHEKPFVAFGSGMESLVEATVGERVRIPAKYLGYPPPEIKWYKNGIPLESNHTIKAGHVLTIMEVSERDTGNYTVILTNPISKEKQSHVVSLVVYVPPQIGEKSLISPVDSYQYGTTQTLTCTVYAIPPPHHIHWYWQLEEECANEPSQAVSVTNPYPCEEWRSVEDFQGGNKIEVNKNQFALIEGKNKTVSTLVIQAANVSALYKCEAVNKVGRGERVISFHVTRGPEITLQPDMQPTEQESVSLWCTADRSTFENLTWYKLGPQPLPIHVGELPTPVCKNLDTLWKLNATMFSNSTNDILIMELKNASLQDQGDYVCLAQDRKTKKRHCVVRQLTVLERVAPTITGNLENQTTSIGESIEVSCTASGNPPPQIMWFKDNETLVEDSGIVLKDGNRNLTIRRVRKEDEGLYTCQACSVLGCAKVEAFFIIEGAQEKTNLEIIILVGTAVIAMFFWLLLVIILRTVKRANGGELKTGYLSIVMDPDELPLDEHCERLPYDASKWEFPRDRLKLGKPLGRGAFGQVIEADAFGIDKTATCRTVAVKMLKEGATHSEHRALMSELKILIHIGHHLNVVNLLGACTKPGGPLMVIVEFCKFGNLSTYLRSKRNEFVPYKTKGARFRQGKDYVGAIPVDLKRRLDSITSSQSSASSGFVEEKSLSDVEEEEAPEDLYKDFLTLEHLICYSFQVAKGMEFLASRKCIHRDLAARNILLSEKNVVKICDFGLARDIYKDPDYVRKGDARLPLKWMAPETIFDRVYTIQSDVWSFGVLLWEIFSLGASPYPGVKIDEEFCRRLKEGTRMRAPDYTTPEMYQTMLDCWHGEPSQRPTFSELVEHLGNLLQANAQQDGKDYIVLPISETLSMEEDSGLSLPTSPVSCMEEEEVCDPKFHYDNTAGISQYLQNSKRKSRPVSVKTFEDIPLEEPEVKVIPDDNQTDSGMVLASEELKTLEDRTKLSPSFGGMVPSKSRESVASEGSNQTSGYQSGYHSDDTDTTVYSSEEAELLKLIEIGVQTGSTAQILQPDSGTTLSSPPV

Chain of Epidermal growth factor receptor (P00533 whole entry): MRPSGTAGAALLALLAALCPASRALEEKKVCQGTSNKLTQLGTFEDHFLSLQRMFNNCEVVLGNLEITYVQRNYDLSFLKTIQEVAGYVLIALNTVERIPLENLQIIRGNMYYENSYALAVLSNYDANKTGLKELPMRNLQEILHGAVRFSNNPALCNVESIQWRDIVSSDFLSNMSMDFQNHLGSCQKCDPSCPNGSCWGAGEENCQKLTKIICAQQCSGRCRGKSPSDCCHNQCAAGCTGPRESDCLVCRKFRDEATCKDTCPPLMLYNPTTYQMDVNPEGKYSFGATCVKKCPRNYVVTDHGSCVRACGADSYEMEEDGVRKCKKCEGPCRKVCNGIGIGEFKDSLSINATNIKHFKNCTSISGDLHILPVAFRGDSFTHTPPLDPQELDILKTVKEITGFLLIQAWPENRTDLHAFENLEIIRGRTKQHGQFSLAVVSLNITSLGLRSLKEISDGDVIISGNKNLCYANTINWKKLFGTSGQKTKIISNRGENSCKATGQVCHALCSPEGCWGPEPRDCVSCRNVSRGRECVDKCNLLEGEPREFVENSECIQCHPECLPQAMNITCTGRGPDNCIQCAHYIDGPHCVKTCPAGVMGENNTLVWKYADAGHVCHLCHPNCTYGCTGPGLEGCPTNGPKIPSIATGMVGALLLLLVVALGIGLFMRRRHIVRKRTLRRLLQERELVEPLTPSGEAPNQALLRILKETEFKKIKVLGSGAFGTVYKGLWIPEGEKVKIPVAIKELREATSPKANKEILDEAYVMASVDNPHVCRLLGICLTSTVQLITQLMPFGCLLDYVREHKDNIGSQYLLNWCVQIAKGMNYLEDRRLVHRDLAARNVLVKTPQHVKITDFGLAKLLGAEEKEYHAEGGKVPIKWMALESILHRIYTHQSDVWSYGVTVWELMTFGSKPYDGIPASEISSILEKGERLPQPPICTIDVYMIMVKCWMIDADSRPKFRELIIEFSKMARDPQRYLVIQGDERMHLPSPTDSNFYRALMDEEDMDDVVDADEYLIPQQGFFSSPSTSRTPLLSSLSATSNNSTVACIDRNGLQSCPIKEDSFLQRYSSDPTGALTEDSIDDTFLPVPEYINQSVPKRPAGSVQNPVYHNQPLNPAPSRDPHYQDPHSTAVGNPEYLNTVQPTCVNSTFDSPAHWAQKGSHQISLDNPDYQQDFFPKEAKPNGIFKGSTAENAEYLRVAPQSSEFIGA

pIC50 [1]: < 4.00
pIC50 (NCI-H460): 7.24
pIC50 (cells): 8.01
pIC50 (HT-29): 7.10
pIC50 [2]: 6.64
pIC50 [3]: 6.42
pIC50 [4]: 7.73
pIC50 (SMMC-7721): 6.54
pIC50 [5]: 6.41
pIC50 (MKN-45): 6.29
pIC50 [6]: 6.16
SMILES: COc1cc2c(Oc3ccc(NC(=O)N/N=C/c4ccc(F)cc4F)cc3F)ccnc2cc1OCCCN1CCC(C)CC1
pIC50 (MDA-MB-231): 5.96
pIC50 (A549): 7.10

Reference: ChEMBL document CHEMBL2417367 (Bioorg Med Chem, 2013)
